PRMT1 FP inh: inhibitors of human PRMT1; AID 652257; hit rate 1.3% among 370,000; Q99873; inhibition, % at 2.79 µM; recombinant PRMT1, activity-based probe fluorescence polarization;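 active = inhibition above about 21% made by adding two undisclosed values, limit read from the data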
UHRF1 binding: human UHRF1 methylated DNA binding inhibitors | UHRF1 binding to methylated oligo, TR-FRET | Q96T88 | inhibition, % at 4.4 µM | hit rate 0.75% among 370,000; in the data active = inhibition above about 21%;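 note: UHRF1 SRA domain binding a hemimethylated CpG hairpin DNA probe; 0% = median of test compound wells and 100% = reference inhibitor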
Target sequence (Q96T88 whole entry, looked up, the tested form may be a part): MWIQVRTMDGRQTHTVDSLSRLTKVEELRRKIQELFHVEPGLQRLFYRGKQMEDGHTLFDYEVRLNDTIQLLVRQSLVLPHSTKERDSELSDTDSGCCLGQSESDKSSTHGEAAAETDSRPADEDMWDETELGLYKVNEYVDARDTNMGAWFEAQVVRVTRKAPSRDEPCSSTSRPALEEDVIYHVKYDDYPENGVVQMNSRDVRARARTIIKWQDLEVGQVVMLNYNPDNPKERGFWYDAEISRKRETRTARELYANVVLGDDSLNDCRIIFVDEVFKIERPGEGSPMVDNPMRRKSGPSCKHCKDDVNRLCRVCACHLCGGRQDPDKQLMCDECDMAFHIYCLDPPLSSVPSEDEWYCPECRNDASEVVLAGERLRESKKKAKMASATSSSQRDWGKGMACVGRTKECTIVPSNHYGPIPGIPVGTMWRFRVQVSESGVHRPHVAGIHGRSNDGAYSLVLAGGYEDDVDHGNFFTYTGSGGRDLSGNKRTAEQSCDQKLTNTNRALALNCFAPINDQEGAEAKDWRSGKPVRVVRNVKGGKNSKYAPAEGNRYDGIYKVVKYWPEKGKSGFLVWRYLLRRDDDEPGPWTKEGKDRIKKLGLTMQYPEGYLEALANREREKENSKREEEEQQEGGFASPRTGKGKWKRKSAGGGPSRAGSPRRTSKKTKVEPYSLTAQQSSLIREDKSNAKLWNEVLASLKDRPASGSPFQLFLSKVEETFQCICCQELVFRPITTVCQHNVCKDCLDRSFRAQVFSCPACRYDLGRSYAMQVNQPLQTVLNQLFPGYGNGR
SIAE primary: human SIAE inhibition, primary screen; inhibition, % at 9.66 µM; hit rate 0.69% among 370,000; AID 1053197; SIAE FP-Rh probe binding, fluorescence polarization;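 active = inhibition above a cutoff: mean of compounds within the control limits plus 3 SD of those, cut at about 17% in these data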;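 note: 0% = plate median of compound wells and 100% = probe without SIAE protein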
MBD2 DNA inh: blocks human MBD2 binding to methylated DNA; TR-FRET, MBD2 binding to methylated oligonucleotide; AID 686964; hit rate 0.31% among 370,000; inhibition, % at 4.4 µM; Q9UBB5; in the data active = inhibition above about 13%
LEDGF integ inh: blocks HIV-1 LEDGF/p75-dependent DNA integration | TR-FRET IN-LEDGF/p75 DNA integration, Eu/Cy5 | inhibition, % at 3.7 µM | hit rate 0.64% among 370,000 | AID 743269;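 active = inhibition above the screen-wide mean plus 3 SD, cut at about 13% in these data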;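 note: signal is the Cy5 over europium emission ratio at 671 and 618 nm; 0% = plate median of compound wells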
TDP2 absorb: blocks human TDP2 phosphodiesterase activity; recombinant TDP2, T5PNP hydrolysis, p-nitrophenol absorbance 415 nm; O95551; inhibition, % at 12.8 µM; hit rate 0.34% among 370,000; AID 720702;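 active = inhibition above the mean of all tested compounds plus 3 SD, set per campaign, cut at about 25% in these data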;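 note: 0% = DMSO with enzyme and 100% = buffer with substrate but no TDP2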
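System: recombinant human TDP2 / Amount: 120 nM TDP2 per well / Also added: 5 mM T5PNP chromogenic substrate / Doses: 12.8 µM single point, 1% DMSO / Incubation: 2 h at 37 °C / Detection: p-Nitrophenol epi absorbance / Evaluation: % inhibition relative to enzyme-containing and enzyme-free wells / Repeats: singlicate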
PRMT1 confirm: PRMT1 (human) inhibition, FP confirmation; inhibition, % at 2.79 µM; hit rate 42% among 3,300; AID 687036; recombinant His-PRMT1, activity-based probe fluorescence polarization; shares compounds with PRMT1 FP inh;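 active = mean inhibition across replicates above the hit cutoff derived for the earlier primary screen, cut at about 22% in these data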
Active calls of the source: *; . = not tested or not shown. In the library only some 3.3% were active in any assay of this set; here they are far more common.

SMILES | PRMT1 FP inh | UHRF1 binding | SIAE primary | MBD2 DNA inh | LEDGF integ inh | TDP2 absorb | PRMT1 confirm
CC(C)c1nnc(N2C(=O)C(O)=C(C(=O)c3cccs3)C2c2ccccc2)s1 (stereo not given) | 79* | -19 | -21 | -7 | -5 | 6 | 76*
O=C(CCc1nc(-c2ccccc2F)no1)NCCc1c[nH]c2ccccc12 | 1 | 4 | 3 | 1 | -3 | 2 | .
COc1ccc(Cn2ccc3ccc(-c4ccc5ccn(Cc6ccccc6F)c5c4)cc32)cc1 | 8 | 0 | -8 | 1 | -1 | 3 | .
Cc1cccc[n+]1CC(=O)c1ccc(Cl)cc1 | 1 | 0 | -12 | 0 | 0 | -5 | .
COc1ccc(-c2nnc3c4ccccc4c(C)nn23)cc1S(=O)(=O)N1CCN(CCO)CC1 | 1 | 6 | -13 | 7 | 0 | 12 | .
CN(C)CCCn1c2c3ccccc3ccc2c2oc(=O)c3ccccc3c21 | 29* | -24 | -15 | 11 | -1 | -7 | 1
COc1ccc(C(=O)NC(=O)CSc2nc3nc(C)cc(C)n3n2)cc1 | 27* | -2 | 3 | -1 | 0 | -1 | 2
CCCC1CCC2(CC1)CCC2OC(=O)Nc1c(OC)cccc1OC (stereo not given) | 6 | 1 | 0 | 2 | 0 | -3 | .
CCN(CC)c1ccc(/C=C(/C#N)c2nc3ccc(C)cc3[nH]2)c(OC(C)C)c1 | 48* | -16 | -8 | -4 | 0 | -7 | 53*
O=C1CC(N2CCN(c3ccc(O)cc3)CC2)C(=O)N1Cc1cccs1 (stereo not given) | 49* | -3 | 9 | -1 | 6 | -4 | -1
O=C(c1cccc(Br)c1)N1CCCc2ccccc21 | 2 | 0 | 1 | -4 | -3 | 4 | .
CC(C)(C)c1ccc(C#C[C@@H]2C=C[C@H]3OC(=O)CC/C=C/CCC(=O)OC[C@H]3O2)cc1 | 5 | 1 | 2 | 3 | 0 | -6 | .
Nc1c(C(=O)Nc2ccc(F)cc2)sc2nc(-c3ccco3)ccc12 | 44* | -1 | 15 | -6 | 5 | -10 | 30*
Cc1ccc(-n2c(SCC(=O)c3ccccc3Cl)nnc2-c2cnccn2)cc1 | -1 | 3 | -10 | 1 | 2 | 1 | .
O=C(CC(Nc1ccccc1)C(=O)O)c1ccccc1 (stereo not given) | 12 | -4 | -1 | -3 | 1 | -11 | .
NC(=O)C1Cc2ccccc2CN1C(=O)c1cccc(Oc2ccccc2)c1 (stereo not given) | 106* | -4 | 1 | 5 | 0 | -7 | 7
O=[N+]([O-])c1cc(-c2ncccn2)c([N+](=O)[O-])s1 | 28* | -12 | 9 | -9 | -3 | -4 | 37*
CCC(=O)Nc1nc2ccccc2n1Cc1ccccc1Cl | 0 | 17 | -2 | -6 | 12 | 9 | .
O=C(CCSc1ccc(Br)cc1)c1ccc(O)cc1 | 31* | -1 | -11 | 3 | -5 | 0 | 16
N=c1c2c(-c3ccccc3)c(-c3ccccc3)n(CCc3ccccc3)c2ncn1C1CCC(O)CC1 (stereo not given) | 1 | 0 | -5 | 1 | -3 | -8 | .
C/C=C/C(=O)N1CCC(C(=O)NC2CCCc3ccccc32)CC1 (stereo not given) | -1 | 0 | 3 | 6 | -3 | 1 | .
COc1ccc(NC(=O)CN(C)C(=O)CSCC(=O)Nc2ccc(C)cc2)cc1 | 19 | 8 | 0 | 9 | -5 | 1 | .
COc1cc(OC)cc(C(C)c2ccc(C)cc2)c1 (stereo not given) | 1 | -1 | -3 | 4 | 2 | -2 | .
CCOC(=O)C1=NOC(C(=O)NCCO)(C(=O)C2CC2)C1 (stereo not given) | 5 | 1 | 2 | 7 | 7 | -5 | .
N#CSCC(=O)c1cccc2ccccc12 | 60* | 3 | -5 | 6 | -3 | -12 | 47*
Cc1cccc2cc(C(c3nnnn3Cc3ccccc3)N3CCCc4ccccc43)c(=O)[nH]c12 (stereo not given) | 26* | -8 | 9 | -1 | 6 | -3 | -3

Screens: PubChem BioAssay, The Scripps Research Institute Molecular Screening Center
